Only some compounds are listed: those with a hit (about 1.6% of all), similar ones and a draw of the others.
T cell modulator: T cell immune modulation candidate. 2C CD8+ T cell-vesicle binding, flow cytometry; stronger effect = lower value. response (vesicle binding), % at 7 µM. 0.068% of 330,000 active. AID 2052;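 active = response, share of CD8 T cells binding vesicles, and their 90th percentile fluorescence all below set limits, cut at about 80% in these data, passing the limit was not always enough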;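 note: values below 100% mean blocked vesicle binding to the CD8+ T cells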
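Benchmarks: naked versus QL9-loaded vesicles / Assay system: purified 2C TCR transgenic mouse naive CD8+ T cells / Technique: high-throughput flow cytometry with anti-B7-1 and anti-CD8 staining / Timing: Cell–vesicle co-incubation 1.5 h at 37 °C, staining 20 min on ice / Read-out: percent CD8+ FL2 mean versus row control / Probe or stimulus: QL9-loaded Drosophila micro-vesicles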
HDAC3 inh: blocks human histone deacetylase 3. inhibition, % at 8.3 µM. O15379. recombinant HDAC3, fluorogenic peptide/trypsin coupled, fluorescence. 0.15% of 320,000 active; in the data active = inhibition above about 26%, passing the limit was not always enough; inconclusive = no clear call, values can overlap the other calls
LANA-H2A inh: blocks KSHV LANA binding to histone H2A/H2B. Q9QR71. cell-free LANA-H2A/H2B peptide, fluorescence polarization. 0.6% of 320,000 active. AID 2629. inhibition, % (no concentration beside the values); in the data active = inhibition mostly above about 10%, no sharp cut-off; inactive = mostly below about 6.7%
Target sequence (Q9QR71 whole entry, looked up): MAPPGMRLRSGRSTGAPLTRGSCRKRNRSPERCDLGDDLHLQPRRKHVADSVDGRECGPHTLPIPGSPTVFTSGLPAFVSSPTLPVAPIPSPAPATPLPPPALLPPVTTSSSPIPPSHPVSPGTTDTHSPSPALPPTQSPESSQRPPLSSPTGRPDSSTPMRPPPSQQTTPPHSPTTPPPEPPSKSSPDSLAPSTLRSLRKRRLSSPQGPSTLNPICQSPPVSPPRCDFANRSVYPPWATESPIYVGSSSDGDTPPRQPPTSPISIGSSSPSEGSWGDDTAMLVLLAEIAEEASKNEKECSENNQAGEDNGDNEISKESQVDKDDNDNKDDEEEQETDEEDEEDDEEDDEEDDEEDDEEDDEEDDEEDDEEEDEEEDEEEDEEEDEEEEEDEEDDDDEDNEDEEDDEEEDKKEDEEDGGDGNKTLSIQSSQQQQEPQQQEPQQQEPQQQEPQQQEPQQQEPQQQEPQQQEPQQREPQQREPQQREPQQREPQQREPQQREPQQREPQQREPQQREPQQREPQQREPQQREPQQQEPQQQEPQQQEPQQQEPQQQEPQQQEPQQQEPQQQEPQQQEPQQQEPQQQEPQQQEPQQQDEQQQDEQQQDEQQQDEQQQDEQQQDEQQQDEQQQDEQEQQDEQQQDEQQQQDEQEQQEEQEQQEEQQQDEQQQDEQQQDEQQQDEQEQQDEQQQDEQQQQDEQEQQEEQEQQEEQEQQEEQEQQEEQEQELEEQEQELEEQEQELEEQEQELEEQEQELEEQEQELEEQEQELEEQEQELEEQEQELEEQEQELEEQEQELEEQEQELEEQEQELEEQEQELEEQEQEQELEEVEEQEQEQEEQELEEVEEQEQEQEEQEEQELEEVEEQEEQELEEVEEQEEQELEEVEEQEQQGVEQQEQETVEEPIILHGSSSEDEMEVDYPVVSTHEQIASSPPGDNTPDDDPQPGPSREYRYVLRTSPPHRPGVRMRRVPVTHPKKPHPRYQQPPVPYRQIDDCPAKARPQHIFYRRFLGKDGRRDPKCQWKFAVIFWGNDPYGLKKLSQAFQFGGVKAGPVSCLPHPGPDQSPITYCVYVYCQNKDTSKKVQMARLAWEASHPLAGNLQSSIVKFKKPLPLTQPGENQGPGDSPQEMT
Pemphigus Ab inh: blocks pemphigus antibody binding to human desmoglein-3 | P32926 | DSG3-coupled beads, scFv-anti-DSG3-GFP binding, flow cytometry; stronger effect = lower value | binding (percent of control), % at 10 µM | 0.48% of 310,000 active;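 active = binding more than 3 SD below its plate's average and above zero; inconclusive = below that plate limit but binding exactly zero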;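 note: hits lower antibody fragment binding to DSG3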
Arrestin-AP2 inh: inhibitors of human beta-arrestin and AP2 interaction. FITC-arrestin peptide / GST-AP2 beads, flow cytometry; AP2 beta2 appendage carries R879A mutation. inhibition, % at 10 µM. 0.31% of 340,000 active;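 active = inhibition above a set limit, near 3 SD of compounds lacking own fluorescence, cut at about 54% in these data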;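 note: plate controls were DMSO wells for no effect and 5 µM unlabelled arrestin peptide for full effect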
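Material – AP2 appendage R879A on GSH beads · Buffer or medium – PBS with 0.05% Tween 20 and 0.1% BSA · Probe or stimulus – fluorescein-tagged arrestin peptide at 50 nM final · Incubation – compound with beads 12 min RT, then probe 1 h RT · Detection – high-throughput flow cytometry of beads, ex 488, em 535 nm · Evaluation – percent response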
JMJD2C inh: blocks human GASC-1 demethylase activity | Q9H3R0 | GST-JMJD2C(1-420) H3K9me3 demethylation, DELFIA europium | inhibition, % at 2.35 µM | 0.069% of 330,000 active;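 active = more than half of a compound's replicate wells show inhibition beyond 50%, single wells judged on their own value; inconclusive = some, but no more than half, of replicates pass 50% inhibition; inactive = no replicate passes 50% inhibition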;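 note: signal counts dimethyl H3K9 product captured on neutravidin plate; 0% = median of DMSO wells and 100% = 0.3 times that DMSO median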
Arr-AP2 CP1: blocks beta-arrestin peptide binding to human AP2; shares compounds with Arrestin-AP2 inh; GST-AP2 beads, FITC arrestin peptide binding, flow cytometry; GST-fused beta2-adaptin appendage, R879A mutant; inhibition, % at 10 µM; 2% of 1,300 active;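 active = inhibition above a set limit, roughly 3 SD of non-fluorescent compound noise, cut at about 38% in these data; inactive = inhibition at or below that limit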;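 note: loss of bead fluorescence from 50 nM FITC arrestin peptide bound to appendage; 0% = negative control wells and 100% = excess unlabelled arrestin peptide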
GST-FITC bead: disrupts GST binding to glutathione beads, arrestin-AP2 artifact | shares compounds with Arrestin-AP2 inh | AID 588338 | 2% of 1,300 active | inhibition, % at 10 µM | GST-fluorescein binding to GSH beads, fluorescence, counter-screen;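 active = inhibition above 50%, about 3 SD of the inhibition seen with non-fluorescent compounds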;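 note: fluorescein maleimide labelled GST captured on 4 micron glutathione beads; higher means more loss of bead fluorescence from quenching or blocked binding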
* = called active by the depositor; i = inactive; ? = inconclusive; nt = no result shown.

SMILES | T cell modulator | HDAC3 inh | LANA-H2A inh | Pemphigus Ab inh | Arrestin-AP2 inh | JMJD2C inh | Arr-AP2 CP1 | GST-FITC bead
CSc1nc(N)c(C(=O)NC2CCCCC2)s1 | 40 | 6 | 3 | 94 | 10 | 9 | nt | nt
Cc1ccc(CN2CCN(Cc3ccc4cccc(F)c4n3)CC2CCO)cc1 (stereo not drawn) | 125 | -4 | 2 | 117 | -3 | 3 | nt | nt
COc1ccc(C(=O)OCC(=O)c2c(N)n(C)c(=O)n(C)c2=O)c(OC)c1OC | 591 | -2 | 5 | nt | 20 | 8 | 0 | -2
Cc1nnc(SCC(=O)Nc2ccc(C(N)=O)cc2)n1-c1ccccc1 | 193 | -1 | 5 | 98 | 11 | -33 | nt | nt
CCCCn1c(N)c(N(C)C(=O)c2c(C)nn(-c3ccccc3)c2C)c(=O)[nH]c1=O | 493 | -6 | -8 | ? | -15 | -1 | nt | nt
COc1cccc(C(=O)OCC(=O)c2c(N)n(C)c(=O)n(C)c2=O)c1 | 365 | 3 | 2 | 117 | 2 | -2 | -10 | -4
COCCCN1C(=O)C(CC(=O)NCc2cccc3ccccc23)CC(C(=O)N(C)C)=C1C (stereo not drawn) | nt | nt | nt | 114 | nt | nt | nt | nt
O=C1C2C3C=CC(CNS(=O)(=O)c4ccccc4)(O3)C2C(=O)N1c1ccc(Cl)cc1 (stereo not drawn) | 206 | 2 | -7 | 86 | 3 | 3 | nt | nt
CCn1c(=O)n(CC(=O)Nc2ccc(F)cc2)c(=O)c2ccccc21 | 372 | 0 | 3 | 92 | 12 | 6 | -2 | -10
COc1ccc(OC)c(S(=O)(=O)Nc2cccc(-c3ccc(N4CCCCCC4)nn3)c2)c1 | 219 | -3 | -2 | nt | 60* | 7 | 6 | -4
CC(=O)c1c(OC(=O)c2ccco2)c2ccccc2n1C | 162 | 13 | -2 | 96 | 63* | -6 | -2 | 6
CCN1/C(=C/C(C)=C/c2sc3ccccc3[n+]2CC)Sc2ccccc21 | 320 | 0 | -46 | 23* | 86* | -2 | 71* | 48
CCN(c1ccccc1)S(=O)(=O)c1cccc(C(=O)NCC2(N(C)C)CCCCC2)c1 | i | 3 | 4 | 86 | 14 | -6 | 17 | -2
Cc1ccc(C(C)(C)NC(=O)C2CCC(=O)N(Cc3ccccc3F)C2)cc1 (stereo not drawn) | 174 | 11 | 0 | nt | -4 | -10 | -5 | 3
COCCSc1nnc(NS(=O)(=O)c2ccc(C)cc2)s1 | 258 | -8 | 6 | 98 | 59* | -3 | 3 | -2
Cc1ccccc1OCC(=O)Nc1ccc(N2CCN(C(=O)c3ccco3)CC2)cc1 | 188 | -1 | -6 | 99 | 27 | -3 | nt | nt
COc1ccc(C(CNC(=O)c2cccc(S(=O)(=O)N3CCOCC3)c2)N2CCOCC2)cc1 (stereo not drawn) | 423 | -2 | 6 | 110 | 13 | -5 | nt | nt
CCNS(=O)(=O)c1ccc(NC(=O)Cn2nc(C(F)(F)F)cc2C)cc1 | 313 | 7 | 2 | 97 | 62* | -3 | 7 | 5
CCOC(=O)C1CCN(c2cc3c(cc2NC(=O)c2ccccc2)n(C)c(=O)n3C)CC1 | 542 | 3 | -2 | 149 | 11 | -10 | 18 | -2
O=C(Cn1cc(C(F)(F)F)ccc1=O)N1CCc2ccccc21 | 400 | 8 | -7 | ? | 65* | 9 | -11 | -3
Cc1ccc(NC(=O)CC(=O)c2ccccc2)cc1C | 369 | 3 | 2 | 114 | 12 | 3 | 4 | 0
CCc1ccccc1N(CC(=O)NC1CCCCC1)C(=O)CNC(=O)c1ccco1 | 612 | 0 | 9 | 99 | 10 | -2 | nt | nt
CCOC(=O)c1c(C(=O)OCC)c(C)n(N2C(=O)CSC2=S)c1C | 195 | -6 | 9 | 112 | 60* | -2 | -12 | -1
CN(CC(=O)NCc1ccco1)C(=O)C1CC(=O)N(c2ccc3c(c2)OCCO3)C1 (stereo not drawn) | 961 | -1 | -2 | 108 | 15 | 1 | nt | nt
O=C(CCNC(=O)C1CCN(S(=O)(=O)c2ccccc2)CC1)NCc1ccc(Cl)cc1 | 558 | 0 | 3 | 102 | 63* | 2 | 22 | -12
SMILES | T cell modulator | HDAC3 inh | LANA-H2A inh | Pemphigus Ab inh | Arrestin-AP2 inh | JMJD2C inh | Arr-AP2 CP1 | GST-FITC bead
COc1ccc(NS(=O)(=O)c2cccc(C(=O)N3CCN(c4ccccc4O)CC3)c2)cc1 | 382 | nt | nt | 93 | -3 | -1 | nt | nt
O=C(CNC(=O)c1ccc(Br)cc1)Nc1ccc2c(c1)CCC2 | 139 | 10 | 0 | 106 | 54* | -11 | 12 | 3
COC(=O)c1ccc(OC(=O)c2cccnc2SC)cc1 | 680 | 1 | -1 | 134 | -3 | 1 | nt | nt
CC(OC(=O)c1ccc2ncsc2c1)C(=O)N(C)C1CCCCC1 (stereo not drawn) | 320 | -1 | -10 | 105 | 60* | -2 | 16 | -8
CC(=O)Nc1ccccc1C(=O)C(=O)Nc1ccc(Cl)cc1 | 302 | 4 | -4 | nt | -3 | -8 | nt | nt
Cc1ccc2cc(CN(Cc3ccco3)C(=O)NC3CCCCC3)c(=O)[nH]c2c1C | 452 | 4 | -6 | 112 | 12 | 2 | nt | nt
O=C(CCN1C(=O)/C(=C\c2ccccc2)SC1=S)N1CCCCC1 | 148 | 3 | 1 | 108 | -7 | -3 | nt | nt
CCc1ccc(C(=O)OCC(=O)c2c(N)n(CC(C)C)c(=O)n(C)c2=O)cc1 | i | 2 | -1 | 94 | -13 | 29 | -3 | -2
O=C(NCCS(=O)(=O)N1CCN(c2ccc(F)cc2)CC1)c1ccco1 | 138 | -4 | -5 | 103 | -1 | -16 | nt | nt
CCc1c(C)sc(NC(=O)c2cc(-c3ccc(OC)c(OC)c3)on2)c1C#N | 305 | -5 | 3 | 81 | 7 | -13 | nt | nt
Cc1ccc(Cc2ccc(C(=O)NNC(N)=S)o2)cc1 | 200 | 3 | -3 | 97 | 59* | -4 | -8 | -2
N#Cc1ccccc1OCC(=O)Nc1cc(S(=O)(=O)N2CCCCC2)ccc1N1CCOCC1 | nt | nt | nt | 108 | 19 | nt | nt | nt
CN(C)C1(CNC(=O)c2cccc(S(=O)(=O)Nc3ccc(Br)cc3)c2)CCCCC1 | 431 | 1 | -5 | 123 | -7 | 6 | 0 | 2
COc1cc(C2Nc3cccc4cccc(c34)N2)cc(OC)c1O | 281 | 2 | -3 | 100 | 56* | 7 | 17 | 9
Cc1ccc(-c2nc(=O)[nH]c3ccccc23)cc1 | 48 | nt | 2 | 108 | 38 | 16 | nt | nt
